In ChEMBL document CHEMBL1131469, “Novel non-peptide fibrinogen receptor antagonists. 1. Synthesis and glycoprotein IIb-IIIa antagonistic activities of 1,3,4-trisubstituted 2-oxopiperazine derivatives incorporating side-chain functions of the RGDF peptide” (J Med Chem, 1998):
Peptide text beside a SMILES is read from it.

What follows are compounds tested against Integrin alpha-IIb/beta-3 (Homo sapiens, UniProt P05106+P08514) (assay: Ability to inhibit binding of biotin-labeled human fibrinogen to immobilized fibrinogen receptor purified from human erythroleukemia (HEL) cells.).
Sequence of Integrin alpha-IIb/beta-3 (P05106 27-788 limits assumed): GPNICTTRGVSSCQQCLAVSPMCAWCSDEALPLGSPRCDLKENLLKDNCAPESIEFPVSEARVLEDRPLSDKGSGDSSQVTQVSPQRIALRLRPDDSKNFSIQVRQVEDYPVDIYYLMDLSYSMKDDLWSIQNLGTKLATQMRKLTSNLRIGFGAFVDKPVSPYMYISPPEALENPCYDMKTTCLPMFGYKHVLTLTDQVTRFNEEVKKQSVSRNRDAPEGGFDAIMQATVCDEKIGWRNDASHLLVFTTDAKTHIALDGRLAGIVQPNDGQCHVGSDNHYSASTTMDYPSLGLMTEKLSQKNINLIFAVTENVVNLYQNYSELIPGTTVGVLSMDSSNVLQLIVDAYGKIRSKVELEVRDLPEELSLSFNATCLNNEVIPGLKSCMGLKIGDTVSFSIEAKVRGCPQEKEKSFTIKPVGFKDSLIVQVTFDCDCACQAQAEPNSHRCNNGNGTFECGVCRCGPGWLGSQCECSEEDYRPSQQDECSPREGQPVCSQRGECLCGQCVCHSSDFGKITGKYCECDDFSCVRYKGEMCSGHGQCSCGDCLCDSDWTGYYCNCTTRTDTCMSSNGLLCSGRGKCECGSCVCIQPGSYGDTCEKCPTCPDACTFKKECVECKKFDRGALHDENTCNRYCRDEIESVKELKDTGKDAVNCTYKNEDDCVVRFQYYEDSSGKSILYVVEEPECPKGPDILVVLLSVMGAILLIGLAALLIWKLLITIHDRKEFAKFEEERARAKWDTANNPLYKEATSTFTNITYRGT
Sequence of Integrin alpha-IIb/beta-3 (P08514 32-887 limits assumed): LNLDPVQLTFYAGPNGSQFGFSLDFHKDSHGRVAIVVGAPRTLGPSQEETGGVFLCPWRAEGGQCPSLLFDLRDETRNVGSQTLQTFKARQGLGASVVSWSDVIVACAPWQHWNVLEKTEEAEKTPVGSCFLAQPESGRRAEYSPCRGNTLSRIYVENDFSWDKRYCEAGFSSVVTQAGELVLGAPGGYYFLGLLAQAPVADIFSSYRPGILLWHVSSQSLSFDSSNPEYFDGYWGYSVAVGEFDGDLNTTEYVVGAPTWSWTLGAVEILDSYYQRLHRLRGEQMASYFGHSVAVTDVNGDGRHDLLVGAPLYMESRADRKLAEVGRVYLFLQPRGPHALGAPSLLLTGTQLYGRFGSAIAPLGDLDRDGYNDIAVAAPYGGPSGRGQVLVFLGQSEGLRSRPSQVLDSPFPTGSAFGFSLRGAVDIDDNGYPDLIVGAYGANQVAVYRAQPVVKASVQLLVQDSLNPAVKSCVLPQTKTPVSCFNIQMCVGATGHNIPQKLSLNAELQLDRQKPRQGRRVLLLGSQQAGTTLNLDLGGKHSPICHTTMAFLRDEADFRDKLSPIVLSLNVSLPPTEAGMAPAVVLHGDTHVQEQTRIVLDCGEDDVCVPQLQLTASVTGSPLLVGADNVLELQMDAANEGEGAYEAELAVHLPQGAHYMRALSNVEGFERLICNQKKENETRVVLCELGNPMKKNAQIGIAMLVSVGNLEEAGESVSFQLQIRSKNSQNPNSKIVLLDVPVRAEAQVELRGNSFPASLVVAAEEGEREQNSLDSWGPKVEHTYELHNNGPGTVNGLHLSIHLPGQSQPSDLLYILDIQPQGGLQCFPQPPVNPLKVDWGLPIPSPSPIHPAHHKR
Sequence of Integrin alpha-IIb/beta-3 (P08514 891-1039 limits assumed): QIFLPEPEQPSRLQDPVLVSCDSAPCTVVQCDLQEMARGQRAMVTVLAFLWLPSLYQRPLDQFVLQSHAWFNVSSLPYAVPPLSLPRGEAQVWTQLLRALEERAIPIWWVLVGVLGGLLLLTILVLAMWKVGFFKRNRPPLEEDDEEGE
Procedure, shortened: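 Purified GP IIb-IIIa (1 μg/mL, pH 7.4 Tris/NaCl/CaCl2 buffer) coated overnight at 4 °C, blocked with 3.5% BSA 2 h at 30 °C. Wells then incubated with 1 nM biotinylated fibrinogen plus graded compound concentrations, 3 h at 30 °C. IC50 from dose–response curves.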

| IC50 | SMILES |
| --- | --- |
| 0.21 nM | N=C(N)c1ccc(C(=O)NCC(=O)N2CCN(CC(=O)O)C(=O)[C@@H]2CCC(=O)O)cc1 |
| 130 nM | N=C(N)c1cccc(C(=O)NCC(=O)N2CCN(CC(=O)O)C(=O)[C@@H]2CC(=O)O)c1 |
| 1.95 nM | N=C(N)c1ccc(C(=O)NCC(=O)N2CCN(CC(=O)O)C(=O)[C@@H]2Cc2ccccc2)cc1 |
| 16.4 nM | COC(=O)C[C@@H]1C(=O)N(CC(=O)O)CCN1C(=O)CNC(=O)c1ccc(C(=N)N)cc1 |
| 330 nM | N=C(N)c1ccc(C(=O)NCC(=O)N2CCN(CC(N)=O)C(=O)[C@@H]2CC(=O)O)cc1 |
| 63 nM | N=C(N)c1ccc(C(=O)NCC(=O)N2CCN(CCC(=O)O)C(=O)[C@@H]2CC(=O)O)cc1 |
| 0.29 nM | COC(=O)CC[C@H]1C(=O)N(CC(=O)O)CCN1C(=O)CNC(=O)c1ccc(C(=N)N)cc1 |
| 20 nM | N=C(N)NCC1CCC(C(=O)NCC(=O)N2CCN(CC(=O)O)C(=O)[C@@H]2CC(=O)O)CC1 (stereo not given in full) |
| 210 nM | CN(C)C(N)=Nc1ccc(C(=O)NCC(=O)N2CCN(CC(=O)O)C(=O)[C@@H]2CC(=O)O)cc1 |
| 110 nM | N=C(N)NCCC[C@H](N)C(=O)NCC(=O)N[C@@H](CC(=O)O)C(=O)N[C@@H](Cc1ccccc1)C(=O)O (H-RGDF-OH) |
